IDH1 R132H inh: blocks human IDH1 R132H reductase activity. diaphorase/resazurin fluorescence, 60 min. 70,000 compounds, 0.18% hits. AID 624101. inhibition, % at 10 µM. O75874; in the data active = inhibition above about 34%; inconclusive = no clear call, values can overlap the other calls; inactive = below about 11%
Target sequence (O75874 whole entry R132H): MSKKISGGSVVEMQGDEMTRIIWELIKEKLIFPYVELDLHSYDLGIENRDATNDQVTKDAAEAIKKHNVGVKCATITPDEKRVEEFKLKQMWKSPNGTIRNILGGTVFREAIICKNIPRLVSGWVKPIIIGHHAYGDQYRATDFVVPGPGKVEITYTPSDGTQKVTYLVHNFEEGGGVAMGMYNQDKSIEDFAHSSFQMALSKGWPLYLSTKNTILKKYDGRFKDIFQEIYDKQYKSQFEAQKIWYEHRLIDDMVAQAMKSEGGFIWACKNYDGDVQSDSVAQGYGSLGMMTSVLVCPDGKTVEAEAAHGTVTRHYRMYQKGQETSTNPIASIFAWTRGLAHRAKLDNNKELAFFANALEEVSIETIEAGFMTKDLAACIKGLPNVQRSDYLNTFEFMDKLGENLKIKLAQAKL
GASC1 inh: blocks human GASC-1 (KDM4C) demethylase activity; Q9H3R0; GST-KDM4C 2-372, H3K9me3 peptide, LANCE TR-FRET; inhibition, % at 12.5 µM; 96,000 compounds, 0.15% hits;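 active = mean replicate inhibition above about 25%, with at least 55% of replicates also reaching it, limit read from the data, passing the limit was not always enough; inconclusive = only one of those two conditions met; inactive = neither condition met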
Target sequence (Q9H3R0 2-372 limits assumed): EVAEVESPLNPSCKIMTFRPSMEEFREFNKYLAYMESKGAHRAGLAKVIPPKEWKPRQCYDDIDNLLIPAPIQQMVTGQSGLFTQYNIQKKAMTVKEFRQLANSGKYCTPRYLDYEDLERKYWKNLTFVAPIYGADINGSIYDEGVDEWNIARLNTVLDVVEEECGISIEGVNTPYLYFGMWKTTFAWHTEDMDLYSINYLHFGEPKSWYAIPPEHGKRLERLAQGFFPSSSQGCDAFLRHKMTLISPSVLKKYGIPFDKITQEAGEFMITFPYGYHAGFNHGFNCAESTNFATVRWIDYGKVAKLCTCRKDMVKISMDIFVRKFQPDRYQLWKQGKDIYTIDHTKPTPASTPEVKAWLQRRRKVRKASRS
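System: N-terminal GST-fused human GASC-1 (KDM4C) fragment, residues 2-372; amount: enzyme final amount 10 nM; incubation: reaction 30 min RT, detection step 1 h RT; medium: HEPES buffer, pH 7.5, plus ascorbate; technique: LANCE TR-FRET, Eu antibody, ULight-streptavidin, EDTA, ex 340 nm, em 618/671 nm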
T cruzi growth-1: inhibitors of T. cruzi proliferation. T. cruzi beta-gal in NIH3T3, GalScreen luminescence, 90 h. inhibition, % at 8.34 µM. 77,000 compounds, 5.9% hits;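 active = mean inhibition above about 93%, with at least 55% of replicates each passing it, limit read from the data, passing the limit was not always enough; inconclusive = only one of those two conditions holds; inactive = neither condition holds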
T cruzi growth-2: blocks T. cruzi growth in NIH3T3 host cells. shares compounds with T cruzi growth-1. T. cruzi beta-gal in NIH3T3, GalScreen luminescence, 90 h. inhibition, % at 8.35 µM. 5,600 compounds, 72% hits. AID 651739;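 active = mean replicate inhibition above about 95% and at least 55% of replicates individually reaching it, limit read from the data; inconclusive = only one of the two criteria is met; inactive = neither criterion is met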
T cruzi growth-3: inhibitors of T. cruzi proliferation; AID 651740; T. cruzi beta-gal in NIH3T3, GalScreen luminescence, 90 h; 5,600 compounds, 21% hits; inhibition, % at 2.09 µM; shares compounds with T cruzi growth-1;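 active = mean inhibition above about 95%, with at least 55% of replicates also reaching it, limit read from the data; inconclusive = meets just one of the two conditions; inactive = meets neither condition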
NIH3T3 tox: cytotoxicity in mouse NIH/3T3 fibroblasts | shares compounds with T cruzi growth-1 | NIH/3T3 viability, CellTiter-Glo ATP luminescence, 90 h | cytotoxicity (signal decrease), % at 8.35 µM | 5,600 compounds, 14% hits;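 active = mean signal decrease across replicates above about 35% based on untreated-well scatter, with enough replicates individually passing, limit read from the data; inconclusive = no rule stated though some were filed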
NIH3T3 tox 2: NIH/3T3 (mouse) viability loss. shares compounds with T cruzi growth-1. NIH/3T3 viability, CellTiter-Glo ATP luminescence, 90 h. inhibition, % at 24.9 µM. 5,600 compounds, 56% hits. AID 651744;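 active = mean loss of cell viability signal at or above a set limit, and enough replicates individually reaching it; inconclusive = meets only the mean limit or only the replicate share; inactive = meets neither condition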
Of the large screens only hits and unclear results are named; the others gave an inactive call (follow-up assays come after a bar, where shown); ! = a repeat was not active. The full list was thinned out, with hits kept by preference.

COc1ccccc1S(=O)(=O)N[C@H]1CC[C@H](CCNC(=O)C2CCCCC2)O[C@@H]1CO	none
CCN1[C@@H]2Cn3c(ccc(/C=C/c4ccccc4)c3=O)[C@H]1[C@@H](C(=O)N1CCCCC1)[C@@H]2CO	T cruzi growth-1 169.5 (no result: IDH1 R132H inh) | T cruzi growth-2 inactive | T cruzi growth-3 inactive | NIH3T3 tox inactive | NIH3T3 tox 2 45.1
COc1ccc(NC(=O)Nc2ccc3c(c2)C(=O)N([C@@H](C)CO)C[C@@H](C)[C@H](CN(C)S(=O)(=O)c2ccc(Cl)cc2)OCCCC[C@@H](C)O3)cc1	T cruzi growth-1 113 | T cruzi growth-2 107 | T cruzi growth-3 107 | NIH3T3 tox inactive | NIH3T3 tox 2 inactive
CCC(=O)Nc1ccc(S(=O)(=O)Nc2nccc(/C=C/c3ccccc3Cl)n2)cc1	none (no result: GASC1 inh, T cruzi growth-1)
Cc1ccc(-c2nc3cc(Cl)ccc3o2)cc1NC(=O)COc1ccc(Br)cc1	none (no result: GASC1 inh, T cruzi growth-1)
Cc1ccc(S(=O)(=O)N(C)C[C@H]2Oc3ncc(-c4ccccc4)cc3C(=O)N([C@@H](C)CO)C[C@@H]2C)cc1	none
CCOC(=O)c1cnc2c(C)c(C)ccc2c1NCCN(C)C	none (no result: GASC1 inh, T cruzi growth-1)
O=C(CSc1nnc(-c2ccccn2)n1-c1ccccc1)Nc1ccc(Br)cc1	none (no result: GASC1 inh, T cruzi growth-1)
COc1ccc(S(=O)(=O)N(C)CC(=O)Nc2c(C)cc(C)cc2C)cc1	none (no result: GASC1 inh, T cruzi growth-1)
C[C@@H]1CN([C@@H](C)CO)C(=O)c2cc(C#Cc3ccccn3)cnc2O[C@@H]1CN(C)Cc1cncnc1	T cruzi growth-1 inconclusive | T cruzi growth-2 104 | T cruzi growth-3 inactive | NIH3T3 tox inactive | NIH3T3 tox 2 inactive
COc1ccc(CN(C)C[C@H]2OCCCC[C@@H](C)Oc3ccc(NC(=O)C4CCCCC4)cc3C(=O)N([C@H](C)CO)C[C@H]2C)cc1	T cruzi growth-1 104 | T cruzi growth-2 102 | T cruzi growth-3 inactive | NIH3T3 tox inactive | NIH3T3 tox 2 96
CN1C(=O)c2cc(NC(=O)c3cccc(F)c3)ccc2OC[C@H]2O[C@@H](CC(=O)N3CCc4ccccc4C3)CC[C@H]21	T cruzi growth-1 103.7 (no result: IDH1 R132H inh) | T cruzi growth-2 96.7 | T cruzi growth-3 inactive | NIH3T3 tox inactive | NIH3T3 tox 2 37.6
C[C@H](CO)N1C[C@H](C)[C@@H](CN(C)Cc2ccccc2)Oc2cc(-c3cncnc3)ccc2S1(=O)=O	T cruzi growth-1 113 | T cruzi growth-2 inactive | T cruzi growth-3 inconclusive | NIH3T3 tox 38 | NIH3T3 tox 2 70
CCc1ccc(OCC(=O)NC(=S)Nc2cccc3nsnc23)cc1	none (no result: GASC1 inh, T cruzi growth-1)
C[C@@H]1CN([C@H](C)CO)S(=O)(=O)c2ccc(-c3ccc(F)cc3)cc2O[C@H]1CN(C)C(=O)Nc1ccccc1F	none (no result: IDH1 R132H inh)
CCOc1ccccc1C(=O)Nc1ccc(S(=O)(=O)Nc2ccccn2)cc1	none (no result: GASC1 inh, T cruzi growth-1)
CNC[C@H]1OCCCC[C@H](C)Oc2ccc(NC(=O)c3ccccc3)cc2C(=O)N([C@H](C)CO)C[C@@H]1C	T cruzi growth-1 inconclusive (no result: IDH1 R132H inh) | T cruzi growth-2 99 | T cruzi growth-3 inactive | NIH3T3 tox inactive | NIH3T3 tox 2 inactive
Cc1ccc(S(=O)(=O)N(C)C[C@H]2OCCCC[C@H](C)Oc3ccc(NC(=O)Nc4ccc5c(c4)OCO5)cc3C(=O)N([C@@H](C)CO)C[C@@H]2C)cc1	none (no result: T cruzi growth-1)
Cc1c(C=Nc2ccc(C(C)C)cc2)sc2ccccc12	none (no result: GASC1 inh, T cruzi growth-1)
COc1ccc(OC(C)C(=O)Nc2cc(C)ccc2OC)cc1 (stereo unspecified)	none (no result: GASC1 inh, T cruzi growth-1)
CCCNC(=O)C[C@H]1C[C@@H]2c3cc(NC(=O)Nc4ccc(OC)cc4)ccc3O[C@@H]2[C@@H](CO)O1	none
Cc1cccc(-c2nnc(SCC(=O)Nc3ccc(Br)cc3F)o2)c1	none (no result: GASC1 inh, T cruzi growth-1)
CC(=O)c1cccc(NC(=O)CSc2nc(-c3ccc(F)cc3)cs2)c1	none (no result: GASC1 inh, T cruzi growth-1)
N#Cc1ccc(-c2ccc([C@H]3[C@@H](CO)N4CCCCN(S(=O)(=O)c5ccccc5)C[C@@H]34)cc2)cc1	T cruzi growth-1 96 (no result: IDH1 R132H inh) | T cruzi growth-2 107 | T cruzi growth-3 inactive | NIH3T3 tox inactive | NIH3T3 tox 2 inactive
C[C@@H]1CCCCO[C@@H](CN(C)Cc2ccncc2)[C@H](C)CN([C@H](C)CO)C(=O)c2cc(NC(=O)Nc3ccc(C(F)(F)F)cc3)ccc2O1	none (no result: IDH1 R132H inh)
CC(=O)c1ccc(NC(=O)c2ccc(CSc3nc4ccc([N+](=O)[O-])cc4s3)cc2)cc1	none (no result: GASC1 inh, T cruzi growth-1)
COc1ccc(S(=O)(=O)Nc2ccc3c(c2)C(=O)N([C@H](C)CO)C[C@@H](C)[C@H](CN(C)C(=O)Nc2ccccc2)OCCCC[C@@H](C)O3)cc1	none (no result: IDH1 R132H inh)
C[C@H](CO)N1C[C@H](C)[C@@H](CN(C)C(=O)c2ccc3ccn(C)c3c2)OCc2cnnn2CCCC1=O	T cruzi growth-1 117! (no result: IDH1 R132H inh) | T cruzi growth-2 inactive | T cruzi growth-3 inactive | NIH3T3 tox inactive | NIH3T3 tox 2 inactive
N#C[C@H]1[C@@H](c2ccc(-c3ccncc3)cc2)[C@@H](CO)N1C(=O)Cc1ccccc1	T cruzi growth-1 inconclusive (no result: IDH1 R132H inh) | T cruzi growth-2 103.5 | T cruzi growth-3 inactive | NIH3T3 tox inactive | NIH3T3 tox 2 43.7
N#C[C@@H]1[C@H](c2ccc(-c3cncnc3)cc2)[C@@H](CO)N1C(=O)Cc1ccccc1	none (no result: IDH1 R132H inh)
COc1cc([C@H]2Oc3c(OC)cc(/C=C/CO)cc3[C@H]2CO)ccc1OC1OC(CO)C(O)C(O)C1O (stereo partly specified)	none (no result: GASC1 inh, T cruzi growth-1)
C[C@@H]1CN([C@H](C)CO)C(=O)c2cc(NC(=O)Nc3cccc4ccccc34)ccc2O[C@@H](C)CCCCO[C@H]1CN(C)Cc1ccc(C(F)(F)F)cc1	none
COc1c(Cl)ccc(Cl)c1C(=O)Nc1ccc(S(=O)(=O)Nc2cc(C)nc(C)n2)cc1	none (no result: GASC1 inh, T cruzi growth-1)
O=S(=O)(c1ccccc1)N1CCCCN2[C@H](CO)[C@H](c3ccc(C#Cc4ccccc4)cc3)[C@@H]2C1	none (no result: IDH1 R132H inh)

Assay outcomes as filed in PubChem.
